Results reported in ChEMBL document CHEMBL2203235, “Optimization of a natural product-based class of γ-secretase modulators” (J Med Chem, 2012).

Experiments:
[1] = test system: Liver microsomes; assay: Metabolic stability in human liver microsomes at 1 uM after 60 mins by LC/MS/MS analysis; details: 1 h
[2] = test system: CHO-2B7; assay: Modulation of gamma secretase in CHO-2B7 cells assessed as reduction in amyloid beta 40 level at 20 uM after 5 hrs by MSD ELISA; format: cell-based; parameters: scale not given: the % may be the effect or the level left; details: Cricetulus griseus
[3] = Modulation of gamma secretase in CHO-2B7 cells assessed as reduction in amyloid beta 42 level after 5 hrs by MSD ELISA; format: cell-based; details: Cricetulus griseus, CHO-2B7, 5 h
[4] = test system: CHO-2B7; assay: Modulation of gamma secretase in CHO-2B7 cells assessed as reduction in amyloid beta 42 level at 20 uM after 5 hrs by MSD ELISA; format: cell-based; parameters: scale not given: the % may be the effect or the level left; details: Cricetulus griseus
[5] = test system: Liver microsomes; assay: (§1) Metabolic stability in human liver microsomes assessed as compound remaining at 1 uM at 60 mins by LC/MS/MS analysis in absence of NADPH; format: ADME, Microsome; details: microsomes, 1 h, 1 µM
Procedure, shortened: (§2)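 Human liver microsomes were run without NADPH as a qualitative read of susceptibility to enzymatic hydrolysis. The read-out was percent parent remaining at 60 min.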

[6] = Modulation of gamma secretase in CHO-2B7 cells assessed as reduction in amyloid beta 40 level after 5 hrs by MSD ELISA; format: cell-based; details: Cricetulus griseus, CHO-2B7, 5 h
[7] = as §1; format: ADME, Microsome; details: liver microsomes, read-out: Stability; procedure, shortened: as §2
[8] = Ratio of drug uptake in brain to plasma in CD1 mouse at 1 mg/kg, iv at 6 hrs; details: brain and plasma
[9] = Drug uptake in CD1 mouse brain at 1 mg/kg, iv at 6 hrs
[10] = Plasma concentration in CD1 mouse at 1 mg/kg, iv at 6 hrs

SMILES | Stability [1] | Activity [2] [%] | IC50 [3] [nM] | Stability [5] [%] | remaining at 1 h, 1 µM [7] [%] | also measured
CC(C)[C@@H](OC(=O)N1CCC1)[C@H]1C[C@@H](C)[C@H]2[C@H](O1)[C@H](O)[C@@]1(C)[C@@H]3CC[C@H]4C(C)(C)[C@@H](O[C@H]5CN(C(=O)CNS(=O)(=O)C(F)(F)F)CCO5)CC[C@@]45C[C@@]35CC[C@]21C | Stable | 49 | 1300 |  |  | 
CC(C)[C@@H](OC(=O)N(C)C)[C@H]1C[C@@H](C)[C@H]2[C@H](O1)[C@H](O)[C@@]1(C)[C@@H]3CC[C@H]4C(C)(C)[C@@H](OC(=O)N5CCC5)CC[C@@]45C[C@@]35CC[C@]21C |  | 0 |  | 127 |  | Activity [4]: 0%
CC(C)[C@@H](OC(N)=O)[C@H]1C[C@@H](C)[C@H]2[C@H](O1)[C@H](O)[C@@]1(C)[C@@H]3CC[C@H]4C(C)(C)[C@@H](OC(=O)NC5CNC5)CC[C@@]45C[C@@]35CC[C@]21C |  |  | 160 | 121 |  | IC50 [6]: 4000 nM
CC(C)[C@@H](OC(=O)N1CCC1)[C@H]1C[C@@H](C)[C@H]2[C@H](O1)[C@H](O)[C@@]1(C)[C@@H]3CC[C@H]4C(C)(C)[C@@H](O[C@H]5CN(CC(=O)O)CCO5)CC[C@@]45C[C@@]35CC[C@]21C | Stable | 41 | 700 |  |  | 
CC(C)[C@@H](OC(=O)N(C)C)[C@H]1C[C@@H](C)[C@H]2[C@H](O1)[C@H](O)[C@@]1(C)[C@@H]3CC[C@H]4C(C)(C)[C@@H](OC(=O)N5CCOCC5)CC[C@@]45C[C@@]35CC[C@]21C |  | 17 | 7400 |  | 118 | 
CC(C)[C@@H](OC(=O)N(C)C)[C@H]1C[C@@H](C)[C@H]2[C@H](O1)[C@H](O)[C@@]1(C)[C@@H]3CC[C@H]4C(C)(C)[C@@H](OC(N)=O)CC[C@@]45C[C@@]35CC[C@]21C |  |  | 920 | 131 |  | IC50 [6]: 19000 nM
C[C@@H]1C[C@H]([C@H](O)C(C)(C)O)O[C@H]2[C@H]1[C@@]1(C)CC[C@@]34C[C@@]35CC[C@H](O[C@H]3CN(CC(N)=O)CCO3)C(C)(C)[C@@H]5CC[C@H]4[C@]1(C)[C@H]2O |  |  | 60 |  |  | Activity [4]: 0%
CNC(=O)O[C@@H]([C@H]1C[C@@H](C)[C@H]2[C@H](O1)[C@H](O)[C@@]1(C)[C@@H]3CC[C@H]4C(C)(C)[C@@H](O)CC[C@@]45C[C@@]35CC[C@]21C)C(C)(C)O |  |  |  |  | 96 | Activity [4]: 27%
CC(C)[C@@H](OC(=O)N1CCC1)[C@H]1C[C@@H](C)[C@H]2[C@H](O1)[C@H](O)[C@@]1(C)[C@@H]3CC[C@H]4C(C)(C)[C@@H](OC(=O)NC5CNC5)CC[C@@]45C[C@@]35CC[C@]21C | Stable |  | 100 | 127 |  | IC50 [6]: 2600 nM
C[C@@H]1C[C@H](COC(=O)N(C)C)O[C@H]2[C@H]1[C@@]1(C)CC[C@@]34C[C@@]35CC[C@H](O[C@H]3CN(C(=O)CC6CC6)CCO3)C(C)(C)[C@@H]5CC[C@H]4[C@]1(C)[C@H]2O |  | 63 | 1200 |  | 81 | 
CNC(=O)O[C@H](C(C)C)[C@H]1C[C@@H](C)[C@H]2[C@H](O1)[C@H](O)[C@@]1(C)[C@@H]3CC[C@H]4C(C)(C)[C@@H](OC(=O)N5CCC5)CC[C@@]45C[C@@]35CC[C@]21C |  | 47 | 17000 | 152 |  | 
C[C@@H]1C[C@H]([C@H](OC(=O)N(C)C)C(C)(C)O)O[C@H]2[C@H]1[C@@]1(C)CC[C@@]34C[C@@]35CC[C@H](O)C(C)(C)[C@@H]5CC[C@H]4[C@]1(C)[C@H]2O |  |  |  |  | 115 | Activity [4]: 53%
CNC(=O)O[C@H](C(C)C)[C@H]1C[C@@H](C)[C@H]2[C@H](O1)[C@H](O)[C@@]1(C)[C@@H]3CC[C@H]4C(C)(C)[C@@H](OC(N)=O)CC[C@@]45C[C@@]35CC[C@]21C |  | 40 | 950 |  | 117 | 
C[C@@H]1C[C@H]([C@H](O)C(C)(C)O)O[C@H]2[C@H]1[C@@]1(C)CC[C@@]34C[C@@]35CC[C@H](O[C@H]3CN(C(=O)c6nccn6C)CCO3)C(C)(C)[C@@H]5CC[C@H]4[C@]1(C)[C@H]2O |  |  | 130 |  |  | Activity [4]: 5%
CCO[C@@H]([C@H]1C[C@@H](C)[C@H]2[C@H](O1)[C@H](O)[C@@]1(C)[C@@H]3CC[C@H]4C(C)(C)[C@@H](OC(=O)NC)CC[C@@]45C[C@@]35CC[C@]21C)C(C)(C)O | Stable | 47 | 360 |  |  | 
CC(C)[C@@H](OC(N)=O)[C@H]1C[C@@H](C)[C@H]2[C@H](O1)[C@H](O)[C@@]1(C)[C@@H]3CC[C@H]4C(C)(C)[C@@H](OC(=O)N5CCOCC5)CC[C@@]45C[C@@]35CC[C@]21C |  | 32 | 3400 | 130 |  | 
CCO[C@@H]([C@H]1C[C@@H](C)[C@H]2[C@H](O1)[C@H](O)[C@@]1(C)[C@@H]3CC[C@H]4C(C)(C)[C@@H](OC(=O)N5CCN(C)CC5)CC[C@@]45C[C@@]35CC[C@]21C)C(C)(C)O | Stable |  | 68 |  |  | Kp at 6 h [8]: 0.13; concentration at 6 h [9]: 12 nM; concentration at 6 h [10]: 95 nM; IC50 [6]: 5000 nM
CNC(=O)O[C@H](C(C)C)[C@H]1C[C@@H](C)[C@H]2[C@H](O1)[C@H](O)[C@@]1(C)[C@@H]3CC[C@H]4C(C)(C)[C@@H](OC(=O)N5CCOCC5)CC[C@@]45C[C@@]35CC[C@]21C |  | 17 | 4600 | 139 |  | 
COC(=O)OC[C@H]1C[C@@H](C)[C@H]2[C@H](O1)[C@H](O)[C@@]1(C)[C@@H]3CC[C@H]4C(C)(C)[C@@H](O[C@H]5CN(C(=O)CC6CC6)CCO5)CC[C@@]45C[C@@]35CC[C@]21C |  | 46 | 330 |  | 59 | 
CC(C)[C@@H](OC(=O)N1CCC1)[C@H]1C[C@@H](C)[C@H]2[C@H](O1)[C@H](O)[C@@]1(C)[C@@H]3CC[C@H]4C(C)(C)[C@@H](OC(=O)NC5CCOCC5)CC[C@@]45C[C@@]35CC[C@]21C | Stable | 27 | 3000 |  |  | 
CCO[C@@H]([C@H]1C[C@@H](C)[C@H]2[C@H](O1)[C@H](O)[C@@]1(C)[C@@H]3CC[C@H]4C(C)(C)[C@@H](O[C@H]5CN(C)CCO5)CC[C@@]45C[C@@]35CC[C@]21C)C(C)(C)O | Stable |  | 250 |  |  | Kp at 6 h [8]: 0.76; concentration at 6 h [9]: 16 nM; concentration at 6 h [10]: 21 nM; IC50 [6]: 4500 nM
CC(C)[C@@H](OC(N)=O)[C@H]1C[C@@H](C)[C@H]2[C@H](O1)[C@H](O)[C@@]1(C)[C@@H]3CC[C@H]4C(C)(C)[C@@H](OC(=O)N5CCC5)CC[C@@]45C[C@@]35CC[C@]21C |  | 15 |  |  | 106 | Activity [4]: 40%
C[C@@H]1C[C@H]([C@H](O)C(C)(C)O)O[C@H]2[C@H]1[C@@]1(C)CC[C@@]34C[C@@]35CC[C@H](O[C@H]3CN(C(=O)C6(C)COC6)CCO3)C(C)(C)[C@@H]5CC[C@H]4[C@]1(C)[C@H]2O |  |  | 70 |  |  | Activity [4]: 50%
CC(C)[C@@H](OC(=O)N1CCC1)[C@H]1C[C@@H](C)[C@H]2[C@H](O1)[C@H](O)[C@@]1(C)[C@@H]3CC[C@H]4C(C)(C)[C@@H](OC(=O)N5CCN(C)CC5)CC[C@@]45C[C@@]35CC[C@]21C | Stable |  | 170 |  |  | Kp at 6 h [8]: 0.03; concentration at 6 h [9]: 14 nM; concentration at 6 h [10]: 450 nM; IC50 [6]: 8200 nM
CC(=O)O[C@@H]([C@H]1C[C@@H](C)[C@H]2[C@H](O1)[C@H](O)[C@@]1(C)[C@@H]3CC[C@H]4C(C)(C)[C@@H](O[C@H]5CN(C(=O)CC6CC6)CCO5)CC[C@@]45C[C@@]35CC[C@]21C)C(C)(C)O |  | 38 | 130 |  | 2 | 
CC(=O)OC[C@H]1C[C@@H](C)[C@H]2[C@H](O1)[C@H](O)[C@@]1(C)[C@@H]3CC[C@H]4C(C)(C)[C@@H](O[C@H]5CN(C6COC6)CCO5)CC[C@@]45C[C@@]35CC[C@]21C |  | 0 |  |  | 0 | Activity [4]: 0%
CC(C)[C@@H](OC(=O)N1CCC1)[C@H]1C[C@@H](C)[C@H]2[C@H](O1)[C@H](O)[C@@]1(C)[C@@H]3CC[C@H]4C(C)(C)[C@@H](OC(=O)N5CCC5)CC[C@@]45C[C@@]35CC[C@]21C | Stable |  | 470 | 158 |  | IC50 [6]: 10000 nM
CC(C)[C@@H](OC(=O)N1CCC1)[C@H]1C[C@@H](C)[C@H]2[C@H](O1)[C@H](O)[C@@]1(C)[C@@H]3CC[C@H]4C(C)(C)[C@@H](OC(N)=O)CC[C@@]45C[C@@]35CC[C@]21C |  |  |  | 150 |  | 
